From ChEMBL document CHEMBL4513216, “Probing the Open Global Health Chemical Diversity Library for Multistage-Active Starting Points for Next-Generation Antimalarials” (ACS Infect Dis, 2020)

assay: Toxicity liver stage against HepG2, at 10uM; assay type: cell-based; design: test concentration 10 uM, cell line HepG2-A16-CD81EGFP; settings: human, HepG2-A16-CD81EGFP cells; read-out: INHIBITION
How it was run: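 Uninfected HepG2-A16-CD81EGFP cells, 3 × 10^3 per well, 1536-well, plated on prespotted compound at 10 μM final, parasite-free screening media added to match infected plates; puromycin 10 μM positive, DMSO 0.5% negative; run in parallel with 48 h PbLuc assay at 37 °C, 5% CO2; viability by CellTiter-Glo luminescence, normalized to controls.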

SMILES	cytotoxicity at 10 µM
O=C(CCc1ccc(Cl)s1)N1CCCC(N2CCNC2=O)C1 (stereo not given)	1.09%
CCOc1nnc(CN(Cc2ccccc2)CC(O)c2ccco2)s1 (stereo not given)	-1.57%
O=C(Cc1cccc(F)c1)N1C[C@H]2CN(Cc3ccccn3)C[C@H]2C1	-2.25%
CCCNC(=O)c1ccc(NC(=O)c2cccc(OCC)c2)cc1	-10.5%
Cc1cc(C(=O)NCCc2cn3nc(C)sc3n2)c(C)o1	5.68%
Cc1cccc(OC2CCN(C(=O)NCc3cc[nH]n3)CC2)c1C	7.41%
CC(C)C(=O)NCc1cccc(N2CCCCC2=O)c1	-1.73%
Cc1ccccc1CSc1nc(N)cc(N2CCOCC(CO)C2)n1 (stereo not given)	-9.23%
C[C@H]1C[C@H]2CN(S(=O)(=O)c3ccc(F)cc3)CC[C@@H]2O1	2.97%
Cc1ccc(-c2ccnc(N3CCC4(CC3)CNC(=O)O4)n2)c(C)n1	-6.93%
O=C(c1csc(-c2ccco2)n1)N1CCOc2ncccc21	10.2%
Cc1ccc(S(=O)(=O)NCCNC(=O)c2ccoc2)cc1F	-5.69%
O=C(c1ccc2c(c1)OCCCO2)N1CCCC(n2cccn2)C1 (stereo not given)	-15.6%
Cc1ccc(C(=O)NCc2ccnc(N3CCN(C)CC3)c2)cn1	-2.07%
O=C1NC[C@@]2(C(=O)O)CN(Cc3cccc(C(F)(F)F)c3)C[C@@H]12	-8.58%
CCN(CC)S(=O)(=O)c1ccc(OC)c(NC(=O)CSC)c1	-10%
Cc1nccn1-c1cccc(C2CCCN(C3CCCC3)C2)n1 (stereo not given)	-12.7%
Cc1cc(C)c(CNc2ncnc3ccccc23)c(=O)[nH]1	17.6%
O=C(COCC(=O)N(c1ccccc1)c1ccccc1)N1CCCC1	10.9%
CC1CN(C)CCN1C(=O)c1ccn(-c2ccc(F)cc2)n1 (stereo not given)	-5.3%
O=C(Cc1cccnc1)N1CCCC(n2cncn2)C1 (stereo not given)	-13.1%
COCCN(C)C(=O)NCCc1coc(-c2ccc(C)cc2)n1	8.13%

SMILES	cytotoxicity at 10 µM
COc1ccc(CCNC(=O)NCc2cccc(C(N)=O)c2)cc1OC	11.8%
CC(CN1CCOCC1)NC(=O)c1cc(Cl)c2c(c1)OCCO2 (stereo not given)	-1.4%
Cc1nc(CCC(=O)NC2CCC2)cc(C2CCNCC2)n1	-5.15%
CNC(=O)CSc1cnn(CC(=O)Nc2cccc(Cl)c2C)c(=O)c1Cl	-17.6%
CCc1nc(C2CCCN2C(=O)c2cc(Cl)c[nH]2)no1 (stereo not given)	-12.2%
c1cnc(OCc2nnc3n2CCN(Cc2ccco2)C3)nc1	-2.12%
CSc1ccc(NCC(=O)Nc2c(C)nn(C)c2C)cc1F	10.7%
CC1CCN(S(=O)(=O)c2cccn(CC(=O)NC(C)(C)C)c2=O)CC1	0.00219%
c1ccc2oc(CCCN3CCOC(Cn4cccn4)C3)nc2c1 (stereo not given)	0.987%
Cc1ncsc1-c1nnc(C2CCN(Cc3ccc(F)cc3)CC2)o1	3.52%
CCc1nc(C(=O)N2CCOCC2)nn1-c1ccccc1Cl	-9.29%
CCC(C)NC(=O)CCNC(=O)c1c[nH]cc1-c1cccc(OC)c1 (stereo not given)	6.98%
CNS(=O)(=O)c1ccc(CNC(=O)Nc2cn[nH]c2)cc1	-8.75%
Cc1noc(C(C)C)c1C(=O)NCC(c1ccsc1)N(C)C (stereo not given)	-5.18%
CC(C)n1ccnc1CN1CCCN(C(=O)c2cc(Cl)c[nH]2)CC1	-3.79%
O=C(NCCn1nc2ccccn2c1=O)c1cc(-c2ccccc2)[nH]n1	-28.5%
O=C(NC1CCCC1)c1cc(Cn2cnc3ccccc32)on1	4.51%
CCN(Cc1ccoc1)C(=O)NC1CCN(C(=O)OC(C)(C)C)C1 (stereo not given)	3.65%
COc1ccc2cc(CN(C)CCN3CCCCC3=O)c(=O)[nH]c2c1	0.363%
O=C(NCCNc1ccccn1)N1CCSCC1	-9.58%
COc1ccc(C2=C(C)C(N3CCc4ccccc43)=NS2(=O)=O)cc1	-4.66%
CCn1cc(CNC2CCN(c3cccc(Cl)c3)C2)cn1 (stereo not given)	-10.1%

SMILES	cytotoxicity at 10 µM
CC(=O)N1C[C@H](NS(=O)(=O)Cc2cccc(Cl)c2)[C@@H](C(C)C)C1	-1.73%
CCCN1C[C@@H]2CC[C@H]1CN(c1nnc(C(C)C)s1)C2	-11.4%
COc1cccc(CN2CCC3(CCN(c4ncc(C)cn4)C3)C2=O)c1 (stereo not given)	-0.265%
O=C1NCC2(CCCN(c3ncnc4c3CCC4)CC2)O1 (stereo not given)	-0.718%
Cc1cccc(CNCC2COC3(CCCC3)O2)c1C (stereo not given)	-150%
Cc1c(Br)cnn1C(C)C(=O)Nc1nncs1 (stereo not given)	-4.61%
CCOc1ccc(C(=O)N2CCCC2c2cnn(C)c2)cn1 (stereo not given)	-3.71%
CCOCc1nc2c(c(N(C)Cc3nonc3C)n1)CCNCC2	6.7%
COc1ccc(CNCCc2cccc(C(N)=O)c2)cc1C	-6.81%
COc1ccccc1[C@@H]1CN(Cc2cc(C(C)(C)C)[nH]n2)C[C@H]1C(=O)O	18.4%
CN(CC(=O)NS(=O)(=O)c1ccsc1)Cc1ccccc1	-5.1%
CCCn1nccc1NC(=O)CN1CCCC1Cn1nc(C)nc1C (stereo not given)	-6.84%
Cc1cn2c(n1)C(CNCc1ccc(C)s1)CCC2 (stereo not given)	-26.3%
CN(CCc1ccccc1)Cc1cc(C(=O)N2CCCC2(C)C)no1	-9.18%
CC(=O)N1CCC(C(=O)N(C)[C@@H]2CCC[C@@H](N3CCCC3)[C@@H]2O)CC1	-0.156%
COc1cc(N2C[C@H](C(=O)NC3CC3)[C@@H]3CCO[C@@H]3C2)ncn1	-5.47%
O=C(NCC1CCN(CCc2ccccc2)C1)c1c(F)cccc1F (stereo not given)	16.6%
O=C(c1ccco1)N1CCCC12CCN(c1ncccn1)CC2	3.23%
CCc1cnc(N)nc1NC(C)c1cnn(C)c1 (stereo not given)	-0.333%
c1cnc(NCc2noc3c2CN(C2CCOC2)CC3)nc1 (stereo not given)	-3.71%
COc1cccc(CN2CCC(c3nccn3C(C)C)CC2)c1	-8.37%
COc1ccc(CN2CCOC3(CCCN(c4nnc(C)o4)C3)C2)cc1 (stereo not given)	-23.6%

SMILES	cytotoxicity at 10 µM
Cc1cnn(CC2CCN(CC(O)COc3ccc(F)cc3)CC2)c1 (stereo not given)	-10.9%
Cc1ccccc1NC(=O)Nc1cc(N2CCCC2)ncn1	-7.73%
CC(O)CN(CC(=O)NC1CCCCC1)c1ccccc1 (stereo not given)	-6.08%
C[C@H]1C[C@H]2CN(S(=O)(=O)c3ccc(F)cc3)CC[C@H]2O1	1.79%
Cc1cc(C(=O)Nc2ccc(CN3CCOCC3)cn2)n(C)n1	3.86%
Cc1noc(C)c1CCNc1nccc(CCC(F)(F)F)n1	-158%
COCC1CCN(S(=O)(=O)N2C[C@@H](C)[C@@](C)(O)C2)CC1	3.45%
c1ccc2oc(NC3CCCN(Cc4noc(C5CC5)n4)C3)nc2c1 (stereo not given)	-0.989%
O=C(NCc1ccccc1)C1=NOC2(CCNC2)C1 (stereo not given)	0.213%
CCN(CC)c1ccc(NS(=O)(=O)c2cnn(CC)c2)cn1	3.07%
Cc1nc(CNC(=O)c2cc(COc3ccccc3F)[nH]n2)n[nH]1	-7.42%
CS(=O)(=O)N1C[C@@H]2COC[C@]2(COCC(=O)N2CCCC2)C1	-114%
O=C(NCC(O)CN1CCc2ccccc2C1)Nc1cccnc1 (stereo not given)	3.2%
COc1ccc(NC(=O)CCNc2ncccn2)cn1	-48.4%
CCC(=O)c1ccccc1NN1c2ccccc2C(=O)C1(C)OC (stereo not given)	8.57%
CN(C)C(=O)CC1CC2(CCN(Cc3ccoc3)CC2)c2ccccc21 (stereo not given)	-10.1%
COc1ccccc1-n1nc(-c2ccco2)n(CC(=O)NC2CC2)c1=O	0.355%
C[C@@H]1CN(Cc2ccc(-c3ccncc3)cc2F)CC(C(N)=O)O1 (stereo not given in full)	2.4%
O=S(=O)(c1ccccc1)N1C[C@@H]2COC[C@]2(CN2CCOCC2)C1	2.32%
CC(C)n1ccnc1CN1CCCN(C(=O)CC2CCCO2)CC1 (stereo not given)	-12.8%
CC(C)Oc1ncc(C(=O)N2CCC(NC(=O)C3CC3)CC2)cc1Cl	-20.8%
Cn1cc(-c2ncc3c(c2C(=O)O)CCN(Cc2ccco2)C3)cn1	6.15%

SMILES	cytotoxicity at 10 µM
Cc1nc(C2CCCN(C(=O)c3ccco3)C2)no1 (stereo not given)	0.529%
CC(C)c1nccn1CCC(=O)N1CCCC1c1cccn1C (stereo not given)	-6.66%
CC(Oc1ccc(S(C)(=O)=O)cc1)C(=O)NC(N)=O (stereo not given)	-5.69%
CC(C)Cc1noc(CN2CCN(S(C)(=O)=O)CC2)n1	5.51%
CC(C)Nc1nc2c(c(NC3CC3)n1)CN(C(=O)c1ccsc1)CC2	-27.2%
CN1CCCCC1c1cncc(Cl)n1 (stereo not given)	0.995%
CO[C@H]1CN(C(=O)c2ccccn2)[C@@H]2CCCO[C@H]12	3.52%
CS(=O)(=O)NCc1noc2c1CN(C(=O)C1CC1)CC2	-107%
Cc1noc(C)c1CN1CC[C@H]2C[C@H](c3nccs3)O[C@@H]2C1	-70.7%
NC(=O)c1ccccc1-n1cc(-c2cccc(C(=O)O)c2)cn1	-5.65%
CCN1C(=O)CC[C@@H]2N(C(=O)CCn3nccc3C)CCCC[C@@]21C	-3.41%
Oc1ncccc1-c1nc(-c2cccc(CN3CCOCC3)c2)no1	-11.8%
CCN1C(=O)CCCC12CCCN(C(=O)c1occc1C)C2 (stereo not given)	2.88%
CC(=O)N1CCN(C(=O)c2cnn(-c3ccccc3Cl)c2)CC1	-8.72%
CN1CCCC(CCC(=O)N2CCc3sc(C(=O)N(C)C)cc3C2)C1 (stereo not given)	1.42%
COc1ccc(CNC(=O)C(NC(=O)Cc2ccccc2)C(C)C)cn1 (stereo not given)	-0.943%
O=S1(=O)NC2(CCCN(CCc3ccccc3)C2)COc2ccccc21 (stereo not given)	7.47%
Cc1cc(CN2CCN(C(=O)Cc3ccccc3F)CC2)on1	-4.02%
O=C(NCc1nnc2n1CCCCC2)N(Cc1ccncc1)C1CC1	9.66%
NC(=O)CN(Cc1cccc(Oc2ccccc2)c1)C(=O)C1CC1	4.59%
CCc1nccn1-c1cccc(C2CCCN(C3CCCCC3)C2)n1 (stereo not given)	-5.08%
Cn1cc(CN2CCCN(C(=O)c3ccccn3)CC2)cn1	-0.514%
